Measurements taken from ChEMBL document CHEMBL3351508, “Second-generation antibacterial benzimidazole ureas: discovery of a preclinical candidate with reduced metabolic liability” (J Med Chem, 2014).
Values after ≈ are worked out from the molar mass of the structure shown.

Tests used:
Enterococcus faecalis = experiment: Antibacterial activity against Enterococcus faecalis ATCC 29212 by CLSI method; type: functional
How it was run: (§1)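 Broth microdilution MIC in liquid medium following CLSI methods, with ATCC strains. Each run was accepted only if comparator antibiotics fell within their recommended quality-control ranges for the appropriate ATCC strain.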

Haemophilus influenzae = experiment: Antibacterial activity against Haemophilus influenzae ATCC 49247 by CLSI method; type: functional; how it was run: as §1
DNA gyrase = DNA gyrase (Escherichia coli, UniProt P0AES4+P0AES6); experiment: Inhibition of […] Escherichia coli DNA gyrase A2B2 using pBR322 plasmid DNA as substrate by coupled enzyme reaction assay; type: protein-complex assay
Staphylococcus aureus [1] = experiment: Antibacterial activity against Staphylococcus aureus ATCC 29213 by CLSI method; type: functional; how it was run: as §1
Staphylococcus aureus [2] = experiment: Antibacterial activity against Staphylococcus aureus ATCC 29213 by CLSI method in presence of human 50% serum; type: functional; how it was run: as §1
Streptococcus pneumoniae = experiment: Antibacterial activity against Streptococcus pneumoniae ATCC 10015 by CLSI method; type: functional; how it was run: as §1
[3] = Inhibition of Staphylococcus aureus DNA topoisomerase-4 C2E2 using pBR322 plasmid DNA as substrate by coupled enzyme reaction assay
Liver microsome [4] = experiment: Drug metabolism in rat liver microsomes assessed as compound formation treated with 30 uM 1-Ethyl-3-(5-(5-fluoropyridin-3-yl)-7-(pyrimidin-2-yl)-1H-benzo-[d]imidazol-2-yl)urea for 1 hr; type: ADME
[5] = Drug metabolism in monkey liver microsomes assessed as compound formation treated with 30 uM 1-Ethyl-3-(5-(5-fluoropyridin-3-yl)-7-(pyrimidin-2-yl)-1H-benzo-[d]imidazol-2-yl)urea for 1 hr; type: ADME, Macaca mulatta; settings: rhesus monkey
Liver microsome [6] = experiment: Drug metabolism in human liver microsomes assessed as compound formation treated with 30 uM 1-Ethyl-3-(5-(5-fluoropyridin-3-yl)-7-(pyrimidin-2-yl)-1H-benzo-[d]imidazol-2-yl)urea for 1 hr; type: ADME
[7] = Drug metabolism in human liver S9 fractions assessed as compound formation treated with 30 uM 1-Ethyl-3-(5-(5-fluoropyridin-3-yl)-7-(pyrimidin-2-yl)-1H-benzo-[d]imidazol-2-yl)urea for 1 hr; type: ADME, subcellular, Liver S9 fraction; settings: s9, 1 h
Cytochrome P450 3A4 = Cytochrome P450 3A4 (Homo sapiens, UniProt P08684); experiment: Drug metabolism in recombinant CYP3A4 (unknown origin) assessed as compound formation treated with 1 uM 1-Ethyl-3-(5-(5-fluoropyridin-3-yl)-7-(pyrimidin-2-yl)-1H-benzo-[d]imidazol-2-yl)urea for 30 mins; type: ADME; settings: recombinant enzyme, 0.5 h, in the assay text read “10 uM” for “1 uM”
How it was run: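 Parent at 1 and 10 μM was incubated with individual recombinant CYP supersomes, with and without NADPH, for 0, 15 and 30 min. Formation of the imine metabolite was quantified by LC-MS/MS.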

Cytochrome P450 1A2 = biological target: T1, Cytochrome P450 1A2 (Homo sapiens, UniProt P05177); experiment: Drug metabolism in recombinant CYP1A2 (unknown origin) assessed as compound formation treated with 10 uM 1-Ethyl-3-(5-(5-fluoropyridin-3-yl)-7-(pyrimidin-2-yl)-1H-benzo-[d]imidazol-2-yl)urea for 30 mins; settings: recombinant enzyme, 0.5 h
T1 sequence (P05177 whole entry): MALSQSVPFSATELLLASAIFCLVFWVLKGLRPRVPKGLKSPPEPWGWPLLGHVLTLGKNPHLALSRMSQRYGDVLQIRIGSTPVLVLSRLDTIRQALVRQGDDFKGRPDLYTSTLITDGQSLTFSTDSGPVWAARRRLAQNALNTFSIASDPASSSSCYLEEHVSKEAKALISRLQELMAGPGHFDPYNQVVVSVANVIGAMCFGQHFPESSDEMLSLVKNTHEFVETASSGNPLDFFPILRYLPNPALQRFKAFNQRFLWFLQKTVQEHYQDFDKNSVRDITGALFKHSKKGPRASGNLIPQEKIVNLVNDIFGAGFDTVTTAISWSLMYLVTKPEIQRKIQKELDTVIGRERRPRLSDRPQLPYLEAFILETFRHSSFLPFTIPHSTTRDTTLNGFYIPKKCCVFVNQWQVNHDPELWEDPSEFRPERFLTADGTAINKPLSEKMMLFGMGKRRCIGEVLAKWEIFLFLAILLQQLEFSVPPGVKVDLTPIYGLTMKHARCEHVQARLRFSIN

Cytochrome P450 2D6 = Cytochrome P450 2D6 (Homo sapiens, UniProt P10635); experiment: Drug metabolism in recombinant CYP2D6 (unknown origin) assessed as compound formation treated with 10 uM 1-Ethyl-3-(5-(5-fluoropyridin-3-yl)-7-(pyrimidin-2-yl)-1H-benzo-[d]imidazol-2-yl)urea for 30 mins; settings: recombinant enzyme, 0.5 h
Enterococcus faecium = experiment: Antibacterial activity against Enterococcus faecium ATCC 49624 by CLSI method; type: functional; how it was run: as §1
Rattus norvegicus = experiment: Dose normalized AUC in rat at 30 mg/kg, po; type: ADME, organism-based; design: dose 30 mg/kg, route oral; settings: in vivo

Chain of Cytochrome P450 3A4 (P08684 whole entry): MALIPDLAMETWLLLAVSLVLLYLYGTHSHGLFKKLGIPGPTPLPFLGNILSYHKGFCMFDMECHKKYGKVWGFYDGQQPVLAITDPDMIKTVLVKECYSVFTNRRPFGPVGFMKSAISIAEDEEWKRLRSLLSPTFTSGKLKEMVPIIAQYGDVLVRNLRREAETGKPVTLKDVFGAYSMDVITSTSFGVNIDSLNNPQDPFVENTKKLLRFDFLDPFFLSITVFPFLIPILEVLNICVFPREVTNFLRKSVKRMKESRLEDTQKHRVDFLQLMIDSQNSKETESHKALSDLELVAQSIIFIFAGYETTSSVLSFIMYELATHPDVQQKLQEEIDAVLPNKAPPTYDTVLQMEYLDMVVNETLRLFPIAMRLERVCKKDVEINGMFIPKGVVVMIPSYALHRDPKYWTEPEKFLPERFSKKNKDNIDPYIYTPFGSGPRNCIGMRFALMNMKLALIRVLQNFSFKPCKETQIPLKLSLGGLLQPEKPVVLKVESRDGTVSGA
Chain of Cytochrome P450 2D6 (P10635 whole entry): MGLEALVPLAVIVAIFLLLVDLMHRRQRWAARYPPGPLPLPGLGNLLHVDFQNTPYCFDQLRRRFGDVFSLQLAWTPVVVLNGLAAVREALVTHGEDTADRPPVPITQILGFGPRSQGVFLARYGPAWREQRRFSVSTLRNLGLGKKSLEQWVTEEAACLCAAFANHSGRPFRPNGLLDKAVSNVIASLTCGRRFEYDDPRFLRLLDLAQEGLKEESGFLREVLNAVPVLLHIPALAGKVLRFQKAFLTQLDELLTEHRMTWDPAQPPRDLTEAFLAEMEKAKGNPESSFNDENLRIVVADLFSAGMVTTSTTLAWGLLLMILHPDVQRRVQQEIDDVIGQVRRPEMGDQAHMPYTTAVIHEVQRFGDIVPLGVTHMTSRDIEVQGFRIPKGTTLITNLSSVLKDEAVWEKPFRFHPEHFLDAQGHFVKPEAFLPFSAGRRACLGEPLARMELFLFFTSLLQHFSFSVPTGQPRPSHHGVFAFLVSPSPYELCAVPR

Row | Compound | MIC (Enterococcus faecalis) [µg/mL] | MIC (Staphylococcus aureus [1]) [µg/mL] | MIC (Staphylococcus aureus [2]) [µg/mL] | MIC (Streptococcus pneumoniae) [µg/mL] | MIC (Enterococcus faecium) [µg/mL] | AUC/dose (Rattus norvegicus) [microg.hr/mL per mg/kg] | also measured
1 | CCNC(=O)Nc1nc2cc(-c3cccnc3)cc(-c3ncccc3F)c2[nH]1 | 0.016 (≈ 0.0425 µM) | 0.031 (≈ 0.0824 µM) | 1 | ≤ 0.008 | – | – | MIC (Haemophilus influenzae): 1 µg/mL (≈ 2.66 µM); Ki (DNA gyrase): 6 nM
2 | CCNC(=O)Nc1nc2cc(-c3cnc(C(C)(C)O)nc3)cc(-c3ncccc3F)c2[nH]1 | 0.032 (≈ 0.0735 µM) | 0.031 (≈ 0.0712 µM) | 0.25 | ≤ 0.008 | – | – | MIC (Haemophilus influenzae): 1 µg/mL (≈ 2.3 µM); Ki (DNA gyrase): < 4 nM; Ki [3]: < 6 nM
3 | C=CNC(=O)Nc1nc2cc(-c3cncc(F)c3)cc(-c3ncccn3)c2[nH]1 | – | – | – | – | – | – | Drug metabolism (Liver microsome [4]): metabolite_detected; Drug metabolism [5]: metabolite_detected; Drug metabolism (Liver microsome [6]): metabolite_detected; Drug metabolism [7]: metabolite_detected
4 | O=C(Nc1nc2cc(-c3cncc(F)c3)cc(-c3ncccn3)c2[nH]1)NC1CO1 (stereo not given) | – | – | – | – | – | – | Drug metabolism (Liver microsome [4]): metabolite_detected; Drug metabolism [5]: metabolite_detected; Drug metabolism (Liver microsome [6]): metabolite_detected; Drug metabolism [7]: metabolite_detected
5 | CC1NC(=O)Nc2nc3c(-c4ncccn4)cc(-c4cncc(F)c4)cc3n21 (stereo not given) | – | – | – | – | – | – | Drug metabolism (Liver microsome [4]): metabolite_detected; Drug metabolism [5]: metabolite_detected; Drug metabolism (Liver microsome [6]): metabolite_detected; Drug metabolism [7]: metabolite_detected; Drug metabolism (Cytochrome P450 3A4): metabolite_detected; Drug metabolism (Cytochrome P450 1A2): metabolite_detected; Drug metabolism (Cytochrome P450 2D6): metabolite_detected
6 | NC(=O)Nc1nc2cc(-c3cncc(F)c3)cc(-c3ncccn3)c2[nH]1 | – | > 8 | > 8 | – | – | – | –
7 | CCCC(=O)Nc1nc2cc(-c3cncc(F)c3)cc(-c3ncccn3)c2[nH]1 | – | > 8 | > 8 | – | – | – | –
8 | CNCC(=O)Nc1nc2cc(-c3cncc(F)c3)cc(-c3ncccn3)c2[nH]1 | > 8 | > 8 | > 8 | > 8 | > 8 | – | –
9 | CCOC(=O)Nc1nc2cc(-c3cncc(F)c3)cc(-c3ncccn3)c2[nH]1 | 0.016 (≈ 0.0423 µM) | 0.016 (≈ 0.0423 µM) | > 8 | 0.008 (≈ 0.0211 µM) | 0.016 (≈ 0.0423 µM) | – | –
10 | COCC(=O)Nc1nc2cc(-c3cncc(F)c3)cc(-c3ncccn3)c2[nH]1 | 0.032 (≈ 0.0846 µM) | 0.064 (≈ 0.169 µM) | 8 | 0.032 (≈ 0.0846 µM) | 0.032 (≈ 0.0846 µM) | – | –
11 | CCNC(=O)Nc1nc2cc(-c3cccnc3)c(F)c(-n3cccn3)c2[nH]1 | 0.063 (≈ 0.172 µM) | 0.25 (≈ 0.684 µM) | 2 | 0.032 (≈ 0.0876 µM) | – | 10.8 | –
12 | CCNC(=O)Nc1nc2cc(-c3ccc(CN4CCOCC4)nc3)c(F)c(-n3cccn3)c2[nH]1 | 0.125 (≈ 0.269 µM) | 0.25 (≈ 0.538 µM) | 1 | 0.016 (≈ 0.0344 µM) | 0.5 (≈ 1.08 µM) | 13.8 | –
13 | CCNC(=O)Nc1nc2cc(-c3ccc(CN4CCOCC4)nc3)c(F)c(-n3cc(C)cn3)c2[nH]1 | 0.063 (≈ 0.132 µM) | 0.063 (≈ 0.132 µM) | 0.5 | 0.016 (≈ 0.0334 µM) | 0.25 (≈ 0.522 µM) | 1.9 | –
14 | CCNC(=O)Nc1nc2cc(-c3cc(C)n(Cc4ccccn4)c(=O)c3)c(F)c(-n3cc(C)cn3)c2[nH]1 | 0.016 (≈ 0.032 µM) | 0.016 (≈ 0.032 µM) | 0.125 | 0.008 (≈ 0.016 µM) | 0.032 (≈ 0.0639 µM) | 0.2 | –
15 | CCNC(=O)Nc1nc2cc(-c3ccc(C(C)O)nc3)c(F)c(-n3cccn3)c2[nH]1 (stereo not given) | 0.125 (≈ 0.305 µM) | 0.125 (≈ 0.305 µM) | 3 | 0.032 (≈ 0.0782 µM) | 0.5 (≈ 1.22 µM) | – | –
16 | CCNC(=O)Nc1nc2cc(-c3ccc(C(O)CC)nc3)c(F)c(-n3cccn3)c2[nH]1 (stereo not given) | 0.125 (≈ 0.295 µM) | 0.063 (≈ 0.149 µM) | 2 | 0.032 (≈ 0.0756 µM) | 0.25 (≈ 0.59 µM) | 7.2 | –
17 | CCNC(=O)Nc1nc2cc(-c3ccc([C@@H](O)CC)nc3)c(F)c(-n3cccn3)c2[nH]1 | 0.063 (≈ 0.149 µM) | 0.063 (≈ 0.149 µM) | 1 | 0.016 (≈ 0.0378 µM) | 0.5 (≈ 1.18 µM) | 8.4 | –
18 | CCNC(=O)Nc1nc2cc(-c3ccc([C@H](O)CC)nc3)c(F)c(-n3cccn3)c2[nH]1 | 0.063 (≈ 0.149 µM) | 0.25 (≈ 0.59 µM) | 4 | 0.063 (≈ 0.149 µM) | 0.25 (≈ 0.59 µM) | – | –
19 | CCNC(=O)Nc1nc2cc(-c3cnc(C(C)(C)O)nc3)cc([C@H]3CCCO3)c2[nH]1 | 0.063 (≈ 0.153 µM) | 0.125 (≈ 0.305 µM) | 0.25 | 0.032 (≈ 0.078 µM) | 0.5 (≈ 1.22 µM) | 4.3 | –
20 | CCNC(=O)Nc1nc2cc(-c3cnc(C(C)(C)O)nc3)cc([C@@H]3CCCO3)c2[nH]1 | 1 (≈ 2.44 µM) | 1 (≈ 2.44 µM) | 2 | 0.5 (≈ 1.22 µM) | 2 (≈ 4.87 µM) | – | –
21 | CCNC(=O)Nc1nc2cc(-c3cnc(C(C)(C)O)nc3)c(F)c([C@@H]3CCCO3)c2[nH]1 | 0.5 (≈ 1.17 µM) | 0.5 (≈ 1.17 µM) | 4 | 0.25 (≈ 0.583 µM) | 2 (≈ 4.67 µM) | – | –
22 | CCNC(=O)Nc1nc2c(-n3cccn3)cc(-c3cccnc3)cc2[nH]1 | 0.063 (≈ 0.181 µM) | 0.25 (≈ 0.72 µM) | 4 | 0.016 (≈ 0.0461 µM) | – | 5.7 | –
23 | CCNC(=O)Nc1nc2cc(-c3cccnc3)cc(C3CCCO3)c2[nH]1 (racemic) | 0.25 (≈ 0.711 µM) | 1 (≈ 2.85 µM) | 4 | 0.125 (≈ 0.356 µM) | – | – | –
24 | CCNC(=O)Nc1nc2cc(-c3cncnc3)cc(C3CCCO3)c2[nH]1 (racemic) | 0.5 (≈ 1.42 µM) | 1 (≈ 2.84 µM) | 2 | 0.125 (≈ 0.355 µM) | 1 (≈ 2.84 µM) | 10.5 | –
25 | CCNC(=O)Nc1nc2cc(-c3ccn(C)c(=O)c3)cc(C3CCCO3)c2[nH]1 (racemic) | 0.25 (≈ 0.655 µM) | 0.75 (≈ 1.97 µM) | 0.75 | 0.016 (≈ 0.0419 µM) | 0.25 (≈ 0.655 µM) | – | –
26 | CCNC(=O)Nc1nc2cc(-c3cc(C)n(Cc4ccccn4)c(=O)c3)cc(C3CCCO3)c2[nH]1 (racemic) | 0.125 (≈ 0.265 µM) | 0.125 (≈ 0.265 µM) | 0.25 | 0.008 (≈ 0.0169 µM) | 0.25 (≈ 0.529 µM) | – | –
27 | CCNC(=O)Nc1nc2cc(-c3ccc(C(C)(C)O)nc3)cc(C3CCCO3)c2[nH]1 (racemic) | 0.25 (≈ 0.611 µM) | 0.5 (≈ 1.22 µM) | 2 | 0.063 (≈ 0.154 µM) | 1 (≈ 2.44 µM) | 2.6 | –
28 | CCNC(=O)Nc1nc2cc(-c3cnc(C(C)(C)O)nc3)cc(C3CCCO3)c2[nH]1 (racemic) | 0.25 (≈ 0.609 µM) | 0.25 (≈ 0.609 µM) | 0.5 | 0.032 (≈ 0.078 µM) | 0.5 (≈ 1.22 µM) | 5.5 | –
29 | CCNC(=O)Nc1nc2cc(-c3cnc(C(C)(C)O)nc3)c(F)c(C3CCCO3)c2[nH]1 (racemic) | 0.125 (≈ 0.292 µM) | 0.063 (≈ 0.147 µM) | 0.5 | 0.032 (≈ 0.0747 µM) | 0.5 (≈ 1.17 µM) | – | –
